# Measured values reported in article PMC7261596 (Journal of the American Chemical Society, 2019).
# Assays:
# ULK4 [1] = target: T1, ULK4 (Homo sapiens, UniProt Q96C45); assay: Mant-ADP FRET nucleotide binding / displacement assay; details: competition with a fixed concentration of Mant-ADP
# ULK4 [2] = target: T1, ULK4; assay: ADP-Biotin labelling assay detected by Western blot; format: binding; details: single concentration 25 μM; ratio of Streptavidin signal to His signal
# In short: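 ULK4 incubated with the nucleotide analog ADP-Biotin, which biotin-labels the kinase only when bound. Biotinylated protein detected by Western blot. Test compounds, hits confirmed from a Mant-ADP displacement screen and dose response, tested at 25 μM, with competing nucleotides also at 25 μM. Mutant ULK4 forms also assayed for ADP-Biotin binding.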
# T1 sequence (Q96C45 4-280 limits assumed): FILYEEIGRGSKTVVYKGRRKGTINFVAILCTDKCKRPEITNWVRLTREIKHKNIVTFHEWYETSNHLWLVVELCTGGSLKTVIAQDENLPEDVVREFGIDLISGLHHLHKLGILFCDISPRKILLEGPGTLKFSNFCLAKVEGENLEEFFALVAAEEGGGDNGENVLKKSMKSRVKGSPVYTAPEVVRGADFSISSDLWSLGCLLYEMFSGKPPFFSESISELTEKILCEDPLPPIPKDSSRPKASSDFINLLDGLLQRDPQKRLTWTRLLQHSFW
SMILES,Ki (ULK4 [1]; With Mg),Ki (ULK4 [1]; Without Mg),inhibition of ADP-Biotin binding to ULK4 (relative potency) (ULK4 [2])
Nc1ncnc2c1ncn2[C@@H]1O[C@H](COP(=O)(O)OP(=O)(O)O)[C@@H](O)[C@H]1O [ADP],37 µM,6.05 µM,
Nc1ncnc2c1ncn2[C@@H]1O[C@H](COP(=O)(O)OP(=O)(O)OP(=O)(O)O)[C@@H](O)[C@H]1O [ATP],4.67 µM,0.306 µM,
CNC(=O)c1nn(C)c2c1C(C)(C)Cc1cnc(Nc3ccc(N4CCN(C)CC4)cc3)nc1-2 [PHA-848125],,,most potent ULK4 binders
COc1cc(Nc2ncc(F)c(Nc3ccc4c(n3)N(COP(=O)(O)O)C(=O)C(C)(C)O4)n2)cc(OC)c1OC [R788],,,most potent ULK4 binders
